The list is not random: actives were taken first. Their share in the collection is about 2.1%.
HCV NS3 hel inh: inhibitors of HCV NS3 helicase, primary screen, biochemical, Cy5 molecular beacon fluorescence. Hepatitis C virus NS3 helicase. NS3 helicase DNA unwinding. inhibition, % at 10.9 µM. 290,000 tested, 0.56% active;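 active means inhibition above the mean of all tested compounds plus 3 SD, set per campaign, cut at about 35% in these data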;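 further: 0% = DMSO wells and 100% = thioflavine S control wells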
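Test system: hepatitis C virus NS3 helicase domain fragment enzyme. Also added: annealed dual-labelled DNA beacon duplex, ATP-started. Timing: 60 min unwinding reaction at 25 °C after ATP addition. Technique: Cy5 fluorescence. Measure: % inhibition of unwinding.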
EBNA-1 inh: EBNA-1 DNA-binding inhibitors, primary screen, biochemical, fluorescence polarization | inhibition, % at 14.8 µM | 300,000 tested, 0.34% active | AID 1950, 2009; in the data active means inhibition above about 28%
PABP1 MLLE inh: inhibitors of PABP1 MLLE–PAM2 peptide binding, primary screen, biochemical, fluorescence polarization, FITC-PAM2, GST-MLLE; Polyadenylate-binding protein 1 (Homo sapiens), P11940; inhibition, % at 20 µM; 360,000 tested, 0.36% active; in the data active means inhibition above about 35%, passing the limit was not always enough;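 further: plate controls were DMSO wells with GST-MLLE for no effect and wells lacking GST-MLLE protein for full effect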
Target sequence (P11940 whole entry, looked up): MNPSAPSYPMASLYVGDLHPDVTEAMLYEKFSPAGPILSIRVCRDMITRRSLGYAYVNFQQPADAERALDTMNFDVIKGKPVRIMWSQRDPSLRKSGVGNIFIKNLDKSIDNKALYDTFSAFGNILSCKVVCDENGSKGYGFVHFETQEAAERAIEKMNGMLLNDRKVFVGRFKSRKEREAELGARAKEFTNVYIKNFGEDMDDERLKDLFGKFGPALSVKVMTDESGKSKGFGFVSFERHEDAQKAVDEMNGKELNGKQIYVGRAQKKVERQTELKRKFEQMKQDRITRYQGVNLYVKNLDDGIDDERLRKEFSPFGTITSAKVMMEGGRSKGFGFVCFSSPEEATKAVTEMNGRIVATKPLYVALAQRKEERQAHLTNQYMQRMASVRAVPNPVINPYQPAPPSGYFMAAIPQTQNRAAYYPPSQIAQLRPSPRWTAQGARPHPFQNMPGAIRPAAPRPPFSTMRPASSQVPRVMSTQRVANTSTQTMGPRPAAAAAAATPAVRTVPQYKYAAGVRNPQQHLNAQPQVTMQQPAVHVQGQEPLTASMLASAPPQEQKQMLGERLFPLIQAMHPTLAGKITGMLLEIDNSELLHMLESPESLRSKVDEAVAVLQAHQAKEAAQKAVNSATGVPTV
ZTA DNA inh: counter-screen for EBNA-1 inhibitors: inhibitors of Epstein-Barr virus ZTA; ZTA-DNA binding, fluorescence polarization; inhibition, % at 11 µM; 320,000 tested, 0.15% active; in the data active means inhibition above about 33%
eIF4H FP inh: human eIF4H binding inhibitors, primary screen, translation initiation inhibitor project, biochemical, uHTS, fluorescence polarization; inhibition, % at 35 µM; AID 2012, 2009; 290,000 tested, 0.94% active; eIF4H fluorescence polarization binding assay;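 further: calls also rest on retests at 20 µM and on dose response follow-up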
PABP FP inh: PABP poly(A) RNA binding inhibitors, primary screen, biochemical, fluorescence polarization, uHTS | inhibition, % at 35 µM | 290,000 tested, 1% active | AID 2014, 2009;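 further: calls also rest on retests at 20 µM and on dose response follow-up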
NS3 hel confirm: HCV NS3 helicase inhibitors, retest, confirmation, biochemical, Cy5 molecular beacon fluorescence, triplicate; inhibition, % at 10.9 µM; 1,600 tested, 31% active; shares compounds with HCV NS3 hel inh; NS3 helicase DNA unwinding;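 active means inhibition above the mean of all tested compounds plus 3 SD, cutoff set per campaign, cut at about 36% in these data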
FID counter trip: compounds displacing fluorescent DNA intercalator, artefact control for HCV NS3 helicase inhibitor project, biochemical, FID fluorescence, triplicate; shares compounds with HCV NS3 hel inh; DNA fluorescent intercalator displacement; inhibition, % at 7.9 µM; 1,600 tested, 4% active; in the data active means inhibition above about 37%;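 further: 0% = vehicle and 100% = reference compound; higher means more displacement of ethidium bromide from the DNA hairpin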
Active calls of the source: *; i = inactive; ? = inconclusive; · = not tested or not shown. Unless noted, how the calls were made is not given here.

SMILES	HCV NS3 hel inh	EBNA-1 inh	PABP1 MLLE inh	ZTA DNA inh	eIF4H FP inh	PABP FP inh	NS3 hel confirm	FID counter trip
CCOC(=O)c1ccc(NC(=O)c2cc(C)nn2-c2ccccc2)cc1	46*	2	8	1	-8	-2	-12	-32
O=C(C/C=N/OCc1ccc(F)cc1Cl)c1cnc(-c2ccccc2)s1	10	0	-9	-12	10	1	·	·
COC(=O)CSC1=C(C#N)C(c2sccc2C)CC(=O)N1 (configuration not stated)	5	-12	-8	8	1	-3	·	·
COc1ccc2[nH]c(=O)c(C(c3nnnn3CC3CCCO3)N3CCc4ccccc4C3)cc2c1 (configuration not stated)	8	2	37	0	2	23	·	·
CCC(=O)N=C1SC2CS(=O)(=O)CC2N1c1cccc(OC)c1 (configuration not stated)	-3	-13	3	-2	0	2	·	·
COC(=O)C1=C(O)/C(=C\c2ccc(CNS(=O)(=O)c3ccccc3)o2)N=C1C	33	3	9	-1	88	4	·	·
O=C(N/N=C\C=C\c1ccco1)C1COc2ccccc2O1 (configuration not stated)	44*	6	0	16	50	25	-2	-8
CCc1ccc(C(=O)C(C)OC(=O)C2COc3ccccc3O2)cc1 (configuration not stated)	45*	4	-3	-1	-2	2	5	-18
Cn1c(-c2ccccc2O)cc2ccccc21	-6	10	3	-9	14	37	·	·
CC(=O)N1N=C(c2cccc(NS(=O)(=O)c3ccc(C)cc3)c2)CC1c1ccco1 (configuration not stated)	-8	-14	5	-5	-15	2	·	·
COc1cc(/C=C2/C(=O)NN(c3cccc(Cl)c3)C2=O)cc(OC)c1O	46*	-1	-150	-15	?	?	51*	14
CC1(C)Cc2c(c(-c3ccco3)[nH]c(=O)c2C#N)CS1	44*	5	61*	-3	122	118	75*	7
COc1ccccc1C(NC(C)=O)c1cc(Cl)c2cccnc2c1O (configuration not stated)	40*	6	-9	7	15	-11	-8	-4
Cc1sc2c(c1C)C(O)=C(C(=O)Nc1ccccc1)S(=O)(=O)N2C	44*	-7	2	1	4	13	60*	-4
O=C(Nc1ccccc1)[C@@H]1[C@@H]2C(=O)N(c3ccc(F)cc3)C(=O)[C@@H]2[C@H]2C=CC=NN21	61*	1	12	-12	-1	11	-19	-7
Cc1ccc(S(=O)(=O)N(C)C)cc1NC(=O)COC(=O)CCC(=O)c1cccs1	1	1	2	5	-4	10	·	·
Cc1cc2cc(C(c3nnnn3Cc3ccccc3)N3CCc4ccccc43)c(=O)[nH]c2cc1C (configuration not stated)	0	3	4	2	-4	40	·	·
COc1ccc(-c2csc(NC(=S)NC(=O)/C=C/c3ccco3)n2)cc1Br	6	-1	-14	1	12	-8	·	·
COCCn1c(-c2ccc(OC)cc2)cnc1SCC(=O)Nc1cccc2ccccc12	47*	-1	-84	-20	-18	-8	-16	-41
Cc1ccc(C(=O)C2=C(O)C(=O)N(Cc3ccco3)C2c2ccc(N(C)C)cc2)o1 (configuration not stated)	98*	-4	4	3	10	49	8	-6
CN(C)CCCN1CC(=O)N2[C@@H](Cc3c([nH]c4ccccc34)C2(C)C)C1=O	5	1	-5	4	4	6	·	·
Cc1cccc(NC(=S)NC(=O)/C=C/c2ccco2)n1	77*	2	11	8	56*	60*	-14	-9
Cc1ccc(/C(O)=C2/C(=O)C(=O)N(c3ccccn3)C2c2cccc([N+](=O)[O-])c2)cc1 (configuration not stated)	48*	6	14	-10	-7	20	28	-22
CC12CCC(=O)N1C(C(=O)Nc1ccc(SC(F)F)cc1)CS2 (configuration not stated)	·	-17	13	7	·	·	·	·
CCc1cc(=O)oc2c3c(cc(OCC(=O)NC4CC4)c12)OC(C)(C)CC3	42*	-11	11	-1	-3	-6	-8	-37
SMILES	HCV NS3 hel inh	EBNA-1 inh	PABP1 MLLE inh	ZTA DNA inh	eIF4H FP inh	PABP FP inh	NS3 hel confirm	FID counter trip
CC(C)OC(=O)/C(=C/c1ccco1)c1ccccc1	61*	7	-5	-3	-5	-8	-19	-9
O=c1[nH][nH]c(=S)n1C1CCCCC1	12	9	·	18	-6	2	·	·
Cc1ccc(Nc2nnc(SCn3nnc4ccccc4c3=O)s2)cc1	-2	-2	-39	-8	6	-4	·	·
COc1ccc(-c2cc(C(=O)Nc3ccc(O)cc3)c3ccccc3n2)cc1OC	45*	3	-5	8	-10	1	-4	-24
CCc1ccccc1NS(=O)(=O)c1ccc(SC)cc1	-14	-8	-10	7	-4	3	·	·
CN1CCc2c(sc3c2C(=O)NC(c2ccco2)N3)C1 (configuration not stated)	-8	9	-23	17	50	45	·	·
O=C(NC1=NCCS1)C1CCN(S(=O)(=O)c2ccccc2C(F)(F)F)CC1	·	·	4	-9	·	·	·	·
COc1ccc(CCNC(=O)/C=C/c2ccco2)cc1	41*	7	0	4	16	0	-22	6
Cc1ccc2ccccc2[n+]1CCCS(=O)(=O)[O-]	2	4	-5	1	6	0	·	·
N=C1/C(=C/c2coc3ccccc3c2=O)C(=O)N=C2SC(c3ccco3)=NN12	54*	3	i	11	?	?	50*	50*
COc1ccc(-c2cnc(SCC(=O)Nc3nc(C(C)(C)C)cs3)n2Cc2ccco2)cc1	52*	-9	-70	-26	9	-4	-6	-27
COc1ccc(C(=O)NCCCN2CCN(CCCNC(=O)c3ccc(OC)c(OC)c3)CC2)cc1OC	·	·	-14	·	·	·	·	·
C/C(CC(=O)N1CCCC1)=N\NC(=O)c1cc2ccccc2cc1O	45*	-14	5	-5	15	15	5	-5
COc1ccccc1CNC(=O)COC(=O)c1cc2ccccc2o1	·	·	-10	·	·	·	·	·
